Data: ChEMBL document CHEMBL5512642, “Novel triterpenoid pyrones, phthalimides and phthalates are selectively cytotoxic in CCRF-CEM cancer cells - Synthesis, potency, and mitochondrial mechanism of action” (Eur J Med Chem, 2024)
Active and inactive are the calls of the source. The rule behind the calls is not given here.

Legend:
CCRF-CEM [1] = test: Cytotoxicity against human CCRF-CEM cells assessed as reduction in cell viability incubated for 72 hrs by MTS assay; type: functional, cell-based
CEM-DNR = test: Cytotoxicity against human CEM-DNR cells assessed as reduction in cell viability incubated for 72 hrs by MTS assay; type: functional, cell-based
K562 = test: Cytotoxicity against human K562 cells assessed as reduction in cell viability incubated for 72 hrs by MTS assay; type: functional, cell-based; conditions: K562, 72 h
[2] = Cytotoxicity against human K562-Tax cells assessed as reduction in cell viability incubated for 72 hrs by MTS assay; type: functional, cell-based
A549 = test: Cytotoxicity against human A549 cells assessed as reduction in cell viability incubated for 72 hrs by MTS assay; type: functional, cell-based; conditions: A549, 72 h
HCT-116 = test: Cytotoxicity against human HCT-116 cells assessed as reduction in cell viability incubated for 72 hrs by MTS assay; type: functional, cell-based; conditions: HCT-116, 72 h
HCT 116 TP53(-/-) = test: Cytotoxicity against human HCT116-p53-null cells assessed as reduction in cell viability incubated for 72 hrs by MTS assay; type: functional, cell-based
U2OS = test: Cytotoxicity against human U2OS cells assessed as reduction in cell viability incubated for 72 hrs by MTS assay; type: functional, cell-based
[3] = Cytotoxicity against human BJ cells assessed as reduction in cell viability incubated for 72 hrs by MTS assay; type: toxicity, cell-based
[4] = Cytotoxicity against human MRC5 cells assessed as reduction in cell viability incubated for 72 hrs by MTS assay; type: toxicity, cell-based
[5] = Stability in human plasma assessed as compound remaining measured 15 mins by RF-MS analysis; type: ADME, cell-free; conditions: read-out: Stability
Method in brief: (§1)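 Compounds incubated in human plasma in vitro for up to 2 h. Percent remaining sampled at 15, 30, 60 and 120 min. Run in triplicate.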

[6] = Stability in human plasma assessed as compound remaining measured 30 mins by RF-MS analysis; type: ADME, cell-free; conditions: read-out: Stability; method in brief: as §1
[7] = Stability in human plasma assessed as compound remaining measured 60 mins by RF-MS analysis; type: ADME, cell-free; conditions: read-out: Stability; method in brief: as §1
[8] = Stability in human plasma assessed as compound remaining measured 120 mins by RF-MS analysis; type: ADME, cell-free; conditions: read-out: Stability; method in brief: as §1
[9] = Plasma protein binding in human assessed as fraction bound at 10 uM by rapid equilibrium dialysis based RF-MS analysis; type: ADME, cell-free; conditions: read-out: PPB (converted)
Method in brief: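 Human plasma protein binding measured by equilibrium dialysis and reported as percent fraction bound. Run in triplicate.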

[10] = Apparent permeability of the compound in MDCK-MDR1 cells at 10 uM incubated for 1 hr by RF-MS analysis; type: ADME, cell-based, Canis lupus familiaris; conditions: dog
Method in brief: (§2)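 Caco-2 and MDCK-MDR1 monolayers; transport measured in both directions, apical→basolateral and basolateral→apical. Efflux ratio taken from the two directions; ER > 2 counted as active efflux. Compound recovery reported. Cell-based permeability runs done in duplicate.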

[11] = Apparent permeability of the compound across apical to basolateral side in MDCK-MDR1 cells assessed as compound recovery at 10 uM incubated for 1 hr by RF-MS analysis; type: ADME, cell-based, Canis lupus familiaris; conditions: dog, read-out: Activity; method in brief: as §2
[12] = Metabolic stability in human liver microsomes assessed as compound remaining at measured at 15 mins in presence of NADPH by RF-MS analysis; type: ADME, Microsome; conditions: read-out: Stability
Method in brief: (§3)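 Human liver microsomes with NADPH cofactor to assess phase I oxidation. Compound remaining sampled at 15, 30 and 60 min; intrinsic clearance derived and categorized. Run in triplicate.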

[13] = Metabolic stability in human liver microsomes assessed as compound remaining at measured at 60 mins in presence of NADPH by RF-MS analysis; type: ADME, Microsome; conditions: read-out: Stability; method in brief: as §3
[14] = Apparent permeability of the compound in human Caco-2 cells; type: ADME, cell-based; method in brief: as §2
[15] = Apparent permeability of the compound across apical to basolateral side in human Caco-2 cells assessed as compound recovery; type: ADME, cell-based; conditions: read-out: Activity; method in brief: as §2
CCRF-CEM [16] = test: Induction of apoptosis in human CCRF-CEM cells assessed as viable cells at 1 time IC50 incubated for 24 hrs by Annexin V and propidium iodide staining based flow cytometry analysis (reference value: 98%); type: functional
CCRF-CEM [17] = test: Induction of apoptosis in human CCRF-CEM cells assessed as early apoptotic cells at 1 time IC50 incubated for 24 hrs by Annexin V and propidium iodide staining based flow cytometry analysis (reference value: 1.4%); type: functional
CCRF-CEM [18] = test: Induction of apoptosis in human CCRF-CEM cells assessed as late apoptotic cells at 1 time IC50 incubated for 24 hrs by Annexin V and propidium iodide staining based flow cytometry analysis (reference value: 0.5%); type: functional
CCRF-CEM [19] = test: Induction of apoptosis in human CCRF-CEM cells assessed as necrotic cells at 1 time IC50 incubated for 24 hrs by Annexin V and propidium iodide staining based flow cytometry analysis (reference value: 0.1%); type: functional
CCRF-CEM [20] = test: Induction of apoptosis in human CCRF-CEM cells assessed as viable cells at 5 time IC50 incubated for 24 hrs by Annexin V and propidium iodide staining based flow cytometry analysis (reference value: 98%); type: functional
CCRF-CEM [21] = test: Induction of apoptosis in human CCRF-CEM cells assessed as early apoptotic cells at 5 time IC50 incubated for 24 hrs by Annexin V and propidium iodide staining based flow cytometry analysis (reference value: 1.4%); type: functional
CCRF-CEM [22] = test: Induction of apoptosis in human CCRF-CEM cells assessed as late apoptotic cells at 5 time IC50 incubated for 24 hrs by Annexin V and propidium iodide staining based flow cytometry analysis (reference value: 0.5%); type: functional
CCRF-CEM [23] = test: Induction of apoptosis in human CCRF-CEM cells assessed as necrotic cells at 5 time IC50 incubated for 24 hrs by Annexin V and propidium iodide staining based flow cytometry analysis (reference value: 0.; type: functional
CCRF-CEM [24] = test: Antimitotic activity against human CCRF-CEM cells assessed as decrease in cell division at 5 times of IC50; type: functional, cell-based
Method in brief: (§4)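 Mitotic fraction scored with the pH3 Ser10 marker and DNA synthesis with BrdU incorporation. For transcription, cells received a short BrU pulse after the 24 h pre-incubation. Read by flow cytometry against untreated cells.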

CCRF-CEM [25] = test: Antiproliferative activity against human CCRF-CEM cells assessed as reduction cell population at 1 time of IC50 by BrdU incorporation assay; type: functional, cell-based; method in brief: as §4
CCRF-CEM [26] = test: Induction of apoptosis in human CCRF-CEM cells assessed as reduction in caspase-3 expression at 5 time of IC50 incubated for 24 hrs by Western blot analysis; type: functional, cell-based
Method in brief: (§5)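 Lysate 20 µg protein per lane on SDS-PAGE, transferred to nitrocellulose, blocked in 5% BSA/TBS-Tween. Probed overnight at 4 °C with anti-caspase-3, Bcl-2, Bcl-XL, β-actin, then HRP secondary 1 h. ECL chemiluminescence detection.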

CCRF-CEM [27] = test: Induction of apoptosis in human CCRF-CEM cells assessed as reduction in Bcl-2 expression at 5 time of IC50 incubated for 24 hrs by Western blot analysis; type: functional, cell-based; method in brief: as §5
CCRF-CEM [28] = test: Induction of apoptosis in human CCRF-CEM cells assessed as reduction in Bcl-XL expression at 5 time of IC50 incubated for 24 hrs by Western blot analysis; type: functional, cell-based; method in brief: as §5
CCRF-CEM [29] = test: Antiproliferative activity against human CCRF-CEM cells assessed as inhibition of RNA synthesis at 5 time of IC50 by BrdU incorporation assay; type: functional, cell-based; conditions: in the assay text read “BrU incorporation assay” for “BrdU incorporation assay”; method in brief: as §4
CCRF-CEM [30] = test: Antiproliferative activity against human CCRF-CEM cells assessed as reduction BruD positive cell at 1 time of IC50 by BrdU incorporation assay; type: functional, cell-based; method in brief: as §4
CCRF-CEM [31] = test: Antiproliferative activity against human CCRF-CEM cells assessed as reduction BruD positive cell at 5 time of IC50 by BrdU incorporation assay; type: functional, cell-based; method in brief: as §4
CCRF-CEM [32] = test: Induction of mitochondrial membrane potential loss in human CCRF-CEM cells assessed as cells with depolarized mitochondria (P2 gate) by measuring green fluorescence intensity at 1 time IC50 incubated for 24 hrs by JC-1 staining based flow cytometry (reference value: 2.1%)
CCRF-CEM [33] = test: Induction of mitochondrial membrane potential loss in human CCRF-CEM cells assessed as cells with depolarized mitochondria (P2 gate) by measuring green fluorescence intensity at 5 time IC50 incubated for 24 hrs by JC-1 staining based flow cytometry (reference value: 2.1%)

remaining at 0.25 h [5]: 98.4% | remaining at 0.5 h [6]: 97.7% | remaining at 1 h [7]: 97.5% | remaining at 2 h [8]: 94.2% | fraction unbound at 10 µM [9]: 0.056 | Papp at 1 h, 10 µM [10]: 0.27 ×10⁻⁶ cm/s | recovery at 1 h, 10 µM [11]: 64.8% | remaining at 0.25 h [12]: 106% | remaining at 1 h [13]: 82% | Papp [14]: 0.15 ×10⁻⁶ cm/s | recovery [15]: 105%
SMILES: CC(C)[C@@H]1CC[C@]2(C(=O)O)CC[C@]3(C)[C@H](CC[C@@H]4[C@@]5(C)Cc6c(C(F)(F)F)cc(=O)oc6C(C)(C)[C@@H]5CC[C@]43C)[C@@H]12
IC50 (CCRF-CEM [1]): 3.5 µM | IC50 (CEM-DNR): 4.9 µM | IC50 (K562): 23 µM | IC50 [2]: 17 µM | IC50 (A549): 11 µM | IC50 (HCT-116): 10 µM | IC50 (HCT 116 TP53(-/-)): 18 µM | IC50 (U2OS): 19 µM | IC50 at 72 h [3]: > 50 µM | IC50 at 72 h [4]: 27 µM | Activity (CCRF-CEM [16]): 92.4% | Activity (CCRF-CEM [17]): 4.8% | Activity (CCRF-CEM [18]): 2.8% | Activity (CCRF-CEM [19]): 0% | Activity (CCRF-CEM [20]): 69.9% | Activity (CCRF-CEM [21]): 14.3% | Activity (CCRF-CEM [22]): 15.8% | Activity (CCRF-CEM [23]): 0% | Activity (CCRF-CEM [24]): Active | Activity (CCRF-CEM [25]): inactive | Activity (CCRF-CEM [26]): Active | Activity (CCRF-CEM [27]): Active | Activity (CCRF-CEM [28]): Active | Activity (CCRF-CEM [29]): Active | Activity (CCRF-CEM [30]): inactive | Activity (CCRF-CEM [31]): Active | Activity (CCRF-CEM [32]): 4% | Activity (CCRF-CEM [33]): 28.6%
